The source made the active and inactive calls. The calls are words filed in the database; no cut-off is given here.
Assays:
[1] = Terminal half life in C57BL/6 mouse lung at 30 mg/kg, ip; assay type: ADME, organism-based; conditions: read-out: beta t1/2 (converted)
Outline: (§1)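 Male C57BL/6 mice, single intraperitoneal 30 mg/kg dose, N=3. Plasma, liver and lung concentrations followed over time to give concentration-time profiles, from which Tmax, Cmax, terminal t1/2, AUClast and AUCINF were derived.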

[2] = Terminal half life in C57BL/6 mouse liver at 30 mg/kg, ip; assay type: ADME, organism-based; conditions: read-out: beta t1/2 (converted); outline: as §1
MDCK [3] = assay: Cytotoxicity against MDCK cells assessed as reduction in cell viability measured after 48 hrs by CellTiter Glo assay; assay type: cell-based, Canis lupus familiaris; conditions: dog
Outline: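 MDCK cells were incubated with compound under the conditions of the 48 h replication assay. Cytotoxicity was read with the CellTiter-Glo ATP viability assay. Follow-up viability testing used 5, 10, 50 and 100 μM.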

[4] = AUClast in C57BL/6 mouse lung at 30 mg/kg, ip; assay type: ADME, organism-based; set-up: dose 30 mg/kg, route intraperitoneal, time 0 - last
Outline: (§2)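 Male C57BL/6 mice received a single intraperitoneal dose of 30 mg/kg (N=3). Compound concentrations were followed over time in plasma, liver and lung. Tmax, Cmax, terminal t1/2, AUClast and AUCINF were derived from the mean concentration-time profiles.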

[5] = AUC (infinity) in C57BL/6 mouse liver at 30 mg/kg, ip; assay type: ADME, organism-based; set-up: dose 30 mg/kg, time infinity, route intraperitoneal; outline: as §2
[6] = Stability of the compound in mouse liver microsomes assessed as parent compound remaining measured immediately; assay type: ADME, Microsome; conditions: read-out: Stability
Outline: (§3)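 Mouse liver microsomes; percent parent compound remaining measured at 0, 15 and 30 min.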

[7] = Terminal half life in C57BL/6 mouse plasma at 30 mg/kg, ip; assay type: ADME, organism-based; conditions: C57BL/6, mouse, plasma, read-out: beta t1/2 (converted); outline: as §1
[8] = AUC (infinity) in C57BL/6 mouse plasma at 30 mg/kg, ip; assay type: ADME, organism-based; set-up: dose 30 mg/kg, route intraperitoneal, time infinity; outline: as §2
[9] = Toxicity in C57BL/6 mouse assessed as effect on liver at 30 mg/kg, ip; assay type: organism-based; conditions: in vivo
[10] = Stability of the compound in mouse liver microsomes assessed as parent compound remaining measured after 15 mins; assay type: ADME, Microsome; conditions: read-out: Stability; outline: as §3
[11] = Tmax in C57BL/6 mouse lung at 30 mg/kg, ip; assay type: ADME, organism-based; outline: as §1
[12] = AUC (infinity) in C57BL/6 mouse lung at 30 mg/kg, ip; assay type: ADME, organism-based; set-up: dose 30 mg/kg, route intraperitoneal, time infinity; outline: as §2
[13] = Cmax in C57BL/6 mouse lung at 30 mg/kg, ip; assay type: ADME, organism-based; set-up: dose 30 mg/kg, route intraperitoneal; outline: as §2
[14] = Stability of the compound in mouse liver microsomes assessed as parent compound remaining measured after 30 mins; assay type: ADME, Microsome; conditions: read-out: Stability; outline: as §3
[15] = Toxicity in C57BL/6 mouse assessed as effect on lungs at 30 mg/kg, ip; assay type: organism-based; conditions: in vivo
[16] = Tmax in C57BL/6 mouse liver at 30 mg/kg, ip; assay type: ADME, organism-based; outline: as §1
[17] = Cmax in C57BL/6 mouse plasma at 30 mg/kg, ip; assay type: ADME, organism-based; set-up: dose 30 mg/kg, route intraperitoneal; conditions: C57BL/6, mouse, plasma, read-out: Cmax; outline: as §2
[18] = Aqueous kinetic solubility of the compound; assay type: physicochemical; conditions: buffer
[19] = Tmax in C57BL/6 mouse plasma at 30 mg/kg, ip; assay type: ADME, organism-based; conditions: C57BL/6, mouse, plasma, read-out: Tmax; outline: as §1
[20] = (§4) Cytotoxicity against MDCK cells assessed as reduction in cell viability measured on day 5 by Celltiter-Glo luminescence assay; assay type: cell-based, Canis lupus familiaris; conditions: dog, MDCK cells
Outline: (§5)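 MDCK cells were infected with seasonal influenza A strains through NIAID resources and scored for protection from virus-induced cell death. Compounds were tested at four concentrations (0.8, 4, 20, 100 μM). EC50/EC90 (reduction of viral cell death) and CC50 (reduction of cell viability) were derived in μM, and SI50 = CC50/EC50.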

[21] = Cmax in C57BL/6 mouse liver at 30 mg/kg, ip; assay type: ADME, organism-based; set-up: dose 30 mg/kg, route intraperitoneal; outline: as §2
[22] = Toxicity in C57BL/6 mouse assessed as adverse effect at 30 mg/kg, ip; assay type: organism-based; conditions: in vivo
[23] = AUClast in C57BL/6 mouse plasma at 30 mg/kg, ip; assay type: ADME, organism-based; set-up: dose 30 mg/kg, route intraperitoneal, time 0 - last; outline: as §2
Saccharomyces cerevisiae = assay: Effect on growth of Yeast 9526-6-2 harboring pYES at 50 uM measured up to 60 hrs; assay type: organism-based; conditions: in vivo
Outline: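 Control yeast carrying empty pYES and NS1-expressing NS1-pYES strain grown with DMSO or compound at 50 μM. Growth measured as OD600 at 22, 42 and 60 h.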

[24] = Apparent permeability across apical to basolateral side in human Caco2 cells measured after 2 hrs; assay type: ADME, cell-based; conditions: caco-2, 2 h
Outline: (§6)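 Permeability was measured across Caco-2 monolayers in both directions, apical to basolateral and basolateral to apical. […] Runs were done with and without 3% BSA, and mass recovery (%) was reported for each direction. Efflux ratio = Papp B→A / Papp A→B.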

[25] = AUClast in C57BL/6 mouse liver at 30 mg/kg, ip; assay type: ADME, organism-based; set-up: dose 30 mg/kg, time 0 - last, route intraperitoneal; outline: as §2
[26] = Apparent permeability across basolateral to apical side in human Caco2 cells measured after 2 hrs; assay type: ADME, cell-based; conditions: caco-2, 2 h; outline: as §6
Influenza A virus [27] = assay: Antiviral activity against Influenza A virus A/PR/8/34 (H1N1) infected in MDCK cells assessed as fold reduction in virus titer at 10 uM measured after 48 hrs by hemagglutination assay relative to control; assay type: functional, A/Puerto Rico/8/1934(H1N1)
Outline: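 MDCK cells were infected with A/PR/8/34 (H1N1) at MOI 0.1 and incubated with compound for 48 h. Supernatant virus was then quantified by hemagglutination assay and standard TCID50 analysis. The single-concentration screen used 10 μM and reports fold reduction in titer. Dose-response runs used triplicate cultures, with percent titer decrease back-calculated from TCID50.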

Influenza A virus H3N2 = assay: Antiviral activity against Influenza A virus (A/Brisbane/10/2007(H3N2)) infected in MDCK cells assessed as reduction in virus-induced cytopathic effect measured on day 5 by Celltiter-Glo luminescence assay; assay type: functional, organism-based; conditions: 120 h; outline: as §5
Influenza A virus [28] = assay: Antiviral activity against Influenza A virus (A/California/7/2009(H1N1)) infected in MDCK cells assessed as reduction in virus-induced cytopathic effect measured on day 5 by Celltiter-Glo luminescence assay; assay type: functional, organism-based; conditions: 120 h; outline: as §5
MDCK [29] = assay: as §4; assay type: cell-based, Canis lupus familiaris; conditions: dog, mdck; outline: as §5
Influenza B virus = assay: Antiviral activity against Influenza B virus (B/Brisbane/60/2008) infected in MDCK cells assessed as reduction in virus-induced cytopathic effect measured on day 5 by Celltiter-Glo luminescence assay; assay type: functional, organism-based

## COc1cc(-c2ccnc3c2c(C)nn3-c2cccc(C(F)(F)F)c2)ccc1O
[1]
  half-life: 5 h
[2]
  half-life: 5.3 h
MDCK [3]
  Activity: Non-Toxic
[4]
  AUC(0-t): 49100 ng·h/mL
[5]
  AUC(0-inf): 120000 ng·h/mL
[6]
  remaining at 0 min: 100%
[7]
  half-life: 5.2 h
[8]
  AUC(0-inf): 5970 ng·h/mL
[9]
  Activity: Non-Toxic
[10]
  remaining at 0.25 h: 25%
[11]
  Tmax: 4.98 min
[12]
  AUC(0-inf): 49100 ng·h/mL
[13]
  Cmax: 36200 ng/mL
[14]
  remaining at 0.5 h: 16%
[15]
  Activity: Non-Toxic
[16]
  Tmax: 4.98 min
[17]
  Cmax: 4470 ng/mL
[18]
  Kinetic_solubility: 1.7 µM
[19]
  Tmax: 4.98 min
[20]
  CC50 at 5 day: 24.5 to 49 µM
[21]
  Cmax: 64000 ng/mL
[22]
  Activity: Non-Toxic
[23]
  AUC(0-t): 5960 ng·h/mL
Saccharomyces cerevisiae
  Activity: Non-Toxic
[24]
  Papp: 0.13 ×10⁻⁶ cm/s
[25]
  AUC(0-t): 119000 ng·h/mL
[26]
  Papp: 0.38 ×10⁻⁶ cm/s

## CCOc1cc(-c2c(C#N)c(O)nc3c2c(C)nn3-c2ccc(F)cc2)ccc1O
Influenza A virus [27]
  fold change (FC): 2
Influenza A virus H3N2
  EC50: 47.6 µM
  EC90: > 50 µM
MDCK [3]
  Activity: Non-Toxic
Influenza A virus [28]
  EC50: 1.7 µM
  EC90: 4.9 µM
MDCK [29]
  CC50: > 50 µM
Influenza B virus
  Activity: inactive
